Measurements pooled from the literature.
Target: Serine/threonine-protein kinase Nek3 (NEK3, Homo sapiens, UniProt P51956)
Sequence (P51956 1-506, as in one of the studies): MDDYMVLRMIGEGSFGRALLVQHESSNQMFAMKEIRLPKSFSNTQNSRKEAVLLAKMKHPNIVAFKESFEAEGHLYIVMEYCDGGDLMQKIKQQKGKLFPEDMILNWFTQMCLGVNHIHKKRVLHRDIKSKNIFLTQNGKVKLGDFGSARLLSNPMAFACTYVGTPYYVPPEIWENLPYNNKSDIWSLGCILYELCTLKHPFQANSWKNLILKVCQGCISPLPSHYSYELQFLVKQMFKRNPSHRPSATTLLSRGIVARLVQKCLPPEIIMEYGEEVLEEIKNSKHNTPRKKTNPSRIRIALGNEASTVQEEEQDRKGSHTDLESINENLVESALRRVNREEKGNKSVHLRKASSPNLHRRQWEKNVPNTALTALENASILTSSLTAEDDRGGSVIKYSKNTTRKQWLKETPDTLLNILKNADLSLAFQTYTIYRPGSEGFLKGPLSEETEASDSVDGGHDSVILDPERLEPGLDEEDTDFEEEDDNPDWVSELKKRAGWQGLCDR

| SMILES | observed | action | method | tested at | quantity | value |
| --- | --- | --- | --- | --- | --- | --- |
| Cc1ccc(C(=O)Nc2ccc(CN3CCN(C)CC3)c(C(F)(F)F)c2)cc1C#Cc1cnc2cccnn12 | enzyme activity | inhibitor | – | 23.5 nM | remaining activity | 86% |
| CC(C)(C)c1nc2c(s1)c1nc(N)ncc1c1ccc(NS(=O)(=O)c3c(F)cccc3F)c(F)c12 | enzyme activity | inhibitor | radiometric | 1 µM | remaining activity | 118% |
| N#CCCc1ccc2c(c1)-c1[nH]c3ccc([N+](=O)[O-])cc3c1CC(=O)N2 | cell-free assay | – | – | 0.5 µM | remaining signal | 104% |
| CCN(CC)c1ccc(C2=NNC(=O)CC2C)cc1[N+](=O)[O-] (stereo not shown) | enzyme activity | inhibitor | – | 10 µM | remaining activity | 90% |
| Nc1ncnc2occ(-c3ccc(NC(=O)Nc4cc(C(F)(F)F)ccc4F)cc3)c12 | cell-free assay | inhibitor | – | 20 µM | remaining signal | 63% |
| CN(C)C(=O)Cn1cc(-c2nc([C@@](C)(c3ccc(-c4cnc(N)nc4)cc3)C3CC3)no2)cn1 | cell-free assay | – | competition with immobilised ligand | 1 µM | remaining binding | 87% |
| Cc1sc(C(=O)NC2COC2)cc1-n1cc(NC(=O)Nc2c(F)cccc2Cl)cn1 | enzyme activity | inhibitor | – | 10 µM | remaining activity | 87.5% |
| Cc1ccc(Nc2nccc(N(C)c3ccc4c(C)n(C)nc4c3)n2)cc1S(N)(=O)=O | enzyme activity | inhibitor | – | 0.5 µM | remaining activity | 94.2% |
| Nc1cnc(N2CCc3cc(S(=O)(=O)Nc4c(F)cc(Cl)cc4F)cc(N4CCCC4=O)c32)nc1 | cell-free assay | – | competition with immobilised ligand | 1 µM | remaining binding | 100% |
| Cc1cnc(NC2CCOCC2)nc1-n1cnc(C(=O)NC(CN)c2cc(F)cc(Cl)c2)c1 (stereo not shown) | enzyme activity | inhibitor | radiometric | 1 µM | remaining activity | 65% |
| CNC(=O)c1ccc(Nc2ncc(C(F)(F)F)c(NCc3nccnc3N(C)S(C)(=O)=O)n2)cc1 | cell-free assay | – | competition with immobilised ligand | 0.1 µM | remaining binding | 100% |
| O=C1Nc2ccc(Cl)cc2C1=Cc1cc(Cl)c(O)c(Cl)c1 | cell-free assay | – | – | 0.5 µM | remaining signal | 94% |
| CN1CC(Oc2cnc(C#N)cc2-c2ccn3nc(NC(=O)C4CC4)cc3c2)C1 | enzyme activity | inhibitor | – | 1 µM | inhibition | 12% |
| C[C@H](NC(=O)c1cnc2n1[C@](C)(Cc1ccc(C#N)cc1)C(=O)N2c1cc(Cl)c(F)c(Cl)c1)C(=O)NC1(c2ccccn2)CC1 | cell-free assay | – | competition with immobilised ligand | 1 µM | remaining binding | 100% |
| c1ccc(CNc2nc(N3CCOc4ccccc43)nc3c2CCCC3)cc1 | target engagement in cells | inhibitor | chemoproteomics | 20 mM | inhibition | 5.9% |
| CCCCN(CCCC)C(=O)CN1C[C@@H](c2cc(OC)c3c(c2)OCO3)[C@H](C(=O)O)[C@H]1CC(C)(C)CCC | cell-free assay | – | competition with immobilised ligand | 1 µM | remaining binding | 72.9% |
| Cn1cnc(Br)c1C1=CN(c2ncnc3[nH]cnc23)CCS1 | enzyme activity | inhibitor | radiometric | 2 µM | inhibition | 79.9% |
| CO[C@@H](C)c1c(Nc2ccc([C@@H](N(C)C(=O)C3CCS(=O)(=O)CC3)C(F)(F)F)cc2)cnc2cc(Cl)nn12 | cell-free assay | – | competition with immobilised ligand | 1 µM | remaining binding | 61% |
| CC(C)(O)[C@H]1CC[C@H](Nc2ccc3ncc(-c4cccc(C(F)(F)F)c4)n3n2)CC1 | enzyme activity | inhibitor | – | 1 µM | remaining activity | 91% |
